According to ChEMBL document CHEMBL6092133, “Enhancing the therapeutic window for Spectinamide anti-tuberculosis Agents: Synthesis, Evaluation, and activation of phosphate prodrug 3408” (Bioorg Med Chem Lett, 2024):

Assays:
[1] = system: Mycobacterium tuberculosis; experiment: (§1) Antibacterial activity against Mycobacterium tuberculosis Erdman harboring pFCA-LuxAB plasmid infected in female BALB/c mouse model assessed as log reduction in bacterial burden in lung at 400 mg/kg, SC administered once daily for 12 days starting from day 7 and measured 3 days post last treatment relative to untreated control; format: functional; settings: time 15 day
In short: (§2)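 BALB/c mice given a low-dose aerosol infection with M. tuberculosis Erdman pFCA-LuxAB. Dosing ran once daily for 12 consecutive days from day 7 post-infection: 10 mg/kg orally or 400 mg/kg, as the line states. Lung bacterial burden (log10 CFU) was compared with untreated control, six mice per group.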

[2] = (§3) Prodrug conversion in female BALB/c mouse plasma infected with Mycobacterium tuberculosis Erdman harboring pFCA-LuxAB plasmid assessed as 2-(5-chloropyridin-2-yl)-N-((2R,4R,4aS,5aR,6S,7S,8R,9S,9aR,10aS)-4a,7,9-trihydroxy-2-methyl-6,8-bis(methylamino)decahydro-2H-benzo[b]pyrano[2,3-e][1,4]dioxin-4-yl)acetamide formation at 400 mg/kg, SC measured after 8 hrs; format: ADME, organism-based; settings: in vivo
In short: (§4)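 Plasma was sampled from infected BALB/c mice in the acute efficacy study 15 min and 8 h after a 400 mg/kg dose. Parent drug and prodrug levels were each quantified in the prodrug-treated and parent-treated groups.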

[3] = as §3, with “15 mins” for “8 hrs”; format: ADME, organism-based; settings: in vivo, 0.25 h; in short: as §4
[4] = Drug uptake in female BALB/c mouse plasma infected with Mycobacterium tuberculosis Erdman harboring pFCA-LuxAB plasmid at 400 mg/kg, SC measured after 15 mins; format: ADME, organism-based; settings: in vivo, 0.25 h; in short: as §4
[5] = Drug uptake in female BALB/c mouse plasma infected with Mycobacterium tuberculosis Erdman harboring pFCA-LuxAB plasmid at 400 mg/kg, SC measured after 8 hrs; format: ADME, organism-based; settings: in vivo; in short: as §4
[6] = system: Mycobacterium tuberculosis; experiment: as §1, with “10” for “400”, “po” for “SC”; format: functional; settings: time 15 day; in short: as §2

**Q.** Which “log(activity)” value [1] does the source give for `CN[C@@H]1[C@H](O)[C@H](NC)[C@H]2O[C@]3(O)[C@H](O[C@@H]2[C@H]1O)O[C@H](C)C[C@H]3NC(=O)Cc1ccc(OP(=O)(O)O)cn1` here?
**A.** 1.11

**Q.** And the Drug metabolism [2]?
**A.** metabolite_detected

**Q.** And the Drug metabolism [3]?
**A.** metabolite_detected

**Q.** And the Drug uptake [4]?
**A.** Active

**Q.** Which results are given for `CN[C@@H]1[C@H](O)[C@H](NC)[C@H]2O[C@]3(O)[C@H](O[C@@H]2[C@H]1O)O[C@H](C)C[C@H]3NC(=O)Cc1ccc(O)cn1`?
**A.** log(activity) [1]: 1.13; Drug uptake [5]: Active; Drug uptake [4]: Active

**Q.** With `CO[C@H]1/C=C/O[C@@]2(C)Oc3c(C)c(O)c4c(O)c(c(/C=N/N5CCN(C)CC5)c(O)c4c3C2=O)NC(=O)/C(C)=C\C=C\[C@H](C)[C@H](O)[C@@H](C)[C@@H](O)[C@@H](C)[C@H](OC(C)=O)[C@@H]1C` [RIFAMPIN] as the molecule, how does the “log(activity)” value [6] read?
**A.** 1.21
